Experiment [1] concerns the target SUMO-activating enzyme (Homo sapiens) (UniProt Q9UBE0+Q9UBT2). The experiment can be described thus: Inhibition of human recombinant SAE1/2 assessed as inhibition of SUMO1-UbcH9 complex formation at 0.001 to 10 uM after 1.5 hrs by Western blot analysis. It is filed as protein-complex assay. In a few lines: (§1)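 Cell-free gel assay. Purified human recombinant E1 incubated with its matching Ub/Ubl and E2 in 50 mM HEPES pH 7.4, 5 mM MgCl2, 1–20 μM ATP. Inhibitor at 0, 0.001, 0.01, 0.1, 1 or 10 μM, 1.5 h at room temperature. Products resolved by SDS-PAGE, immunoblotted and detected by ECL; densitometry used for semiquantitation.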

Experiment [2] is filed under the species Homo sapiens. The experiment can be described thus: Inhibition of human recombinant NAE assessed as inhibition of NEDD8-UbcH12 complex formation at <10 nM after 1.5 hrs by Western blot analysis. In a few lines:
as §1

The next experiment concerns K562. The experiment can be described thus: Antiproliferative activity against human K562 cells after 72 hrs by CellTiter-Glo assay. In kind it is functional, cell-based. To be noted: K562, 72 h. In a few lines:
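K562 leukemia cells exposed to increasing concentrations for 72 h; growth and viability read by CellTiter-Glo luminescence.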

Experiment [3] deals with Ubiquitin-like modifier-activating enzyme 5 (Homo sapiens) (UniProt Q9GZZ9). The experiment can be described thus: Inhibition of human recombinant UBA5 assessed as inhibition of […]-UFM1 complex formation at 10 uM after 1.5 hrs by Western blot analysis. In a few lines:
as §1

The species named for experiment [4] is Homo sapiens. The experiment can be described thus: Inhibition of human recombinant NAE assessed as inhibition of NEDD8-UbcH12 complex formation at 0.001 to 10 uM after 1.5 hrs by Western blot analysis. In a few lines: as §1
The species named for experiment [5] is Homo sapiens. Kind of experiment: Inhibition of human recombinant UAE assessed as inhibition of UbcH6-Ub complex formation at 0.001 to 10 uM after 1.5 hrs by Western blot analysis. In a few lines:
as §1

For experiment [6], the species on record is Homo sapiens. The experiment can be described thus: Inhibition of human recombinant NAE assessed as inhibition of NEDD8-UbcH12 complex formation at 1 nM after 1.5 hrs by Western blot analysis. In a few lines:
as §1

The species entered for experiment [7] is Homo sapiens. The experiment can be described thus: Inhibition of human recombinant NAE assessed as inhibition of NEDD8-UbcH12 complex formation at 10 nM after 1.5 hrs by Western blot analysis. In a few lines:
as §1

The species named for experiment [8] is Homo sapiens. The experiment can be described thus: Inhibition of human recombinant NAE assessed as inhibition of NEDD8-UbcH12 complex formation at >10 nM after 1.5 hrs by Western blot analysis. In a few lines:
as §1

Active and inactive are the calls of the source. The rule behind the calls is not given here.

Chain of Ubiquitin-like modifier-activating enzyme 5 (Homo sapiens) (Q9GZZ9 whole entry): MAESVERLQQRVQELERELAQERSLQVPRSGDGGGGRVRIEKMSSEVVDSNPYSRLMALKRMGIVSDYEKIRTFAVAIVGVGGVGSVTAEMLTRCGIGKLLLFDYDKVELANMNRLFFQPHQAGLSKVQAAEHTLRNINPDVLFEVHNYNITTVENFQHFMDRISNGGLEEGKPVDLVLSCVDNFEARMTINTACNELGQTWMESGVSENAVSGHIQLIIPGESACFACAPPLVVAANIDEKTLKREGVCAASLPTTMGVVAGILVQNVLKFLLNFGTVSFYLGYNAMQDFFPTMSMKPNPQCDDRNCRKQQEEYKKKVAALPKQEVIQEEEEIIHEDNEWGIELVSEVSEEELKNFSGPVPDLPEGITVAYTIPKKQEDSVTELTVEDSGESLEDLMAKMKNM

Regarding `NS(=O)(=O)OC[C@H]1O[C@@H](n2cnc3c(N4CCC5CCCCC5C4)ncnc32)[C@H](O)[C@@H]1O` (stereo partly drawn), the inhibition entry (in [1]; in the experiment listed under Homo sapiens [4]; in the experiment filed under Homo sapiens [5]) was “Active” in each case. The inhibition entry (in the experiment listed under Homo sapiens [2]; in experiment [3]) was “inactive” each time. For the same compound, the EC50 in the experiment with K562 was over 1000 nM.

Consider `CCCNc1ncnc2c1ncn2[C@@H]1O[C@H](COS(N)(=O)=O)[C@@H](O)[C@H]1O`, for which the inhibition entry (in experiment [1]; in the experiment listed under Homo sapiens [4]; in the experiment filed under Homo sapiens [5]) was “Active” throughout. In addition, the inhibition result (in [3]; in the experiment listed under Homo sapiens [6]) was “inactive” each time. Besides, the inhibition in the experiment filed under Homo sapiens [7] was under 63%.

`CCCCCC(C)Nc1ncnc2c1ncn2[C@@H]1O[C@H](COS(N)(=O)=O)[C@@H](O)[C@H]1O` (stereo partly drawn): the inhibition entry (in [1]; in the experiment filed under Homo sapiens [4]; in the experiment listed under Homo sapiens [5]) was “Active” each time. This compound returned an EC50 with K562 of 203 nM. Also, in [3], the inhibition entry was “inactive”.

For the compound `CCCCN(C)c1ncnc2c1ncn2[C@@H]1O[C@H](COS(N)(=O)=O)[C@@H](O)[C@H]1O`, the inhibition entry in the experiment listed under Homo sapiens [8] was “Active”. In the experiment listed under Homo sapiens [2], the inhibition entry is “inactive”.

In the case of `CCN(c1ncnc2c1ncn2[C@@H]1O[C@H](COS(N)(=O)=O)[C@@H](O)[C@H]1O)C(C)C`, the inhibition result in the experiment filed under Homo sapiens [8] was “Active”. The inhibition result in the experiment filed under Homo sapiens [2] is “inactive”.

As for `CCC(C)Nc1ncnc2c1ncn2[C@@H]1O[C@H](COS(N)(=O)=O)[C@@H](O)[C@H]1O` (stereo partly drawn), the inhibition entry (in [1]; in the experiment listed under Homo sapiens [4]; in the experiment listed under Homo sapiens [5]) was “Active” in each case. In the experiment with K562, this compound returned a 50% effective concentration (EC50) of over 1000 nM. The inhibition result in experiment [3] is “inactive”. Moreover, the inhibition in the experiment listed under Homo sapiens [7] was under 25%.

Turning to `CN(Cc1ccco1)c1ncnc2c1ncn2[C@@H]1O[C@H](COS(N)(=O)=O)[C@@H](O)[C@H]1O`, the inhibition result (in the experiment listed under Homo sapiens [8]; in experiment [1]; in the experiment listed under Homo sapiens [4]; in the experiment filed under Homo sapiens [5]) was “Active” in each case. The inhibition entry (in the experiment filed under Homo sapiens [2]; in experiment [3]) was “inactive” in each case. The EC50 in the experiment with K562 is over 1000 nM.

Take `CNc1ncnc2c1ncn2[C@@H]1O[C@H](COS(N)(=O)=O)[C@@H](O)[C@H]1O`: the inhibition entry in the experiment listed under Homo sapiens [6] was “inactive”. Further, in the experiment filed under Homo sapiens [7], the inhibition was under 76%.

Consider `Nc1ncnc2c1ncn2[C@@H]1O[C@H](COS(N)(=O)=O)[C@@H](O)[C@H]1O`, for which, in the experiment listed under Homo sapiens [6], the inhibition is under 16%.

Turning to `CCCCN(CCCC)c1ncnc2c1ncn2[C@@H]1O[C@H](COS(N)(=O)=O)[C@@H](O)[C@H]1O`, the inhibition entry (in experiment [1]; in the experiment listed under Homo sapiens [4]; in the experiment listed under Homo sapiens [5]) was “Active” throughout. In addition, the inhibition result (in the experiment listed under Homo sapiens [2]; in experiment [3]) was “inactive” throughout.

As to `NS(=O)(=O)OC[C@H]1O[C@@H](n2cnc3c(NCc4cccs4)ncnc32)[C@H](O)[C@@H]1O`, the inhibition result (in [1]; in the experiment filed under Homo sapiens [4]; in the experiment listed under Homo sapiens [5]) was “Active” in each case. Further, the response in the experiment on K562 was half-maximal at 114 nM (EC50). Also, the inhibition result in experiment [3] is “inactive”. For the same compound, in the experiment listed under Homo sapiens [7], the inhibition amounted to 100%.

With `NS(=O)(=O)OC[C@H]1O[C@@H](n2cnc3c(NCC4CCCO4)ncnc32)[C@H](O)[C@@H]1O` (stereo partly drawn), the inhibition result (in experiment [1]; in the experiment filed under Homo sapiens [4]; in the experiment filed under Homo sapiens [5]) was “Active” in each case. For the same compound, the EC50 in the experiment on K562 was over 1000 nM. Besides, in experiment [3], the inhibition entry is “inactive”.

`CCCCCNc1ncnc2c1ncn2[C@@H]1O[C@H](COS(N)(=O)=O)[C@@H](O)[C@H]1O` displayed a 50% effective concentration (EC50) with K562 of 181 nM. Besides, the inhibition in the experiment filed under Homo sapiens [6] was under 62%.

For `CC(C)(C)CC(C)(C)Nc1ncnc2c1ncn2[C@@H]1O[C@H](COS(N)(=O)=O)[C@@H](O)[C@H]1O`, the inhibition entry (in experiment [1]; in the experiment listed under Homo sapiens [4]; in the experiment listed under Homo sapiens [5]) was “Active” in each case. Moreover, the EC50 in the experiment with K562 is over 1000 nM. Further, the inhibition entry (in experiment [3]; in the experiment filed under Homo sapiens [7]) was “inactive” each time.

For the compound `CN(Cc1ccccc1)c1ncnc2c1ncn2[C@@H]1O[C@H](COS(N)(=O)=O)[C@@H](O)[C@H]1O`, in the experiment filed under Homo sapiens [2], the inhibition result is “inactive”.

Turning to `NS(=O)(=O)OC[C@H]1O[C@@H](n2cnc3c(N4CCOCC4)ncnc32)[C@H](O)[C@@H]1O`, in the experiment listed under Homo sapiens [2], the inhibition result was “inactive”.

Turning to `NS(=O)(=O)OC[C@H]1O[C@@H](n2cnc3c(NCCCn4ccnc4)ncnc32)[C@H](O)[C@@H]1O`, the inhibition result (in experiment [1]; in the experiment listed under Homo sapiens [4]; in the experiment listed under Homo sapiens [5]) was “Active” each time. Moreover, the inhibition result in experiment [3] was “inactive”.

In the case of `NS(=O)(=O)OC[C@H]1O[C@@H](n2cnc3c(NC4CCCCCCC4)ncnc32)[C@H](O)[C@@H]1O`, in the experiment with K562, it took 380 nM to reach a half-maximal effect (EC50).

As to `CC(C)(C)CCNc1ncnc2c1ncn2[C@@H]1O[C@H](COS(N)(=O)=O)[C@@H](O)[C@H]1O`, the inhibition entry (in experiment [1]; in the experiment listed under Homo sapiens [4]; in the experiment filed under Homo sapiens [5]) was “Active” throughout. Also, a half-maximal response in the experiment with K562 (EC50) required 929 nM. The inhibition entry in experiment [3] was “inactive”. For the same compound, the inhibition in the experiment filed under Homo sapiens [7] was under 29%.

As to `CCCCN(CC)c1ncnc2c1ncn2[C@@H]1O[C@H](COS(N)(=O)=O)[C@@H](O)[C@H]1O`, the inhibition result in the experiment filed under Homo sapiens [2] was “inactive”.

Regarding `NS(=O)(=O)OC[C@H]1O[C@@H](n2cnc3c(Nc4ccccc4)ncnc32)[C@H](O)[C@@H]1O`, the inhibition result (in [1]; in the experiment listed under Homo sapiens [4]; in the experiment filed under Homo sapiens [5]) was “Active” each time. In addition, the inhibition entry in experiment [3] is “inactive”.

Regarding `CCCCCCCNc1ncnc2c1ncn2[C@@H]1O[C@H](COS(N)(=O)=O)[C@@H](O)[C@H]1O`, the inhibition entry (in experiment [1]; in the experiment listed under Homo sapiens [4]; in the experiment listed under Homo sapiens [5]) was “Active” in each case. The same compound displayed a half-maximal effective concentration (EC50) in the experiment with K562 of 132 nM. Further, the inhibition entry (in experiment [3]; in the experiment filed under Homo sapiens [6]) was “inactive” in each case.

As for `CC(C)Nc1ncnc2c1ncn2[C@@H]1O[C@H](COS(N)(=O)=O)[C@@H](O)[C@H]1O`, the inhibition result (in the experiment listed under Homo sapiens [8]; in [1]; in the experiment listed under Homo sapiens [4]; in the experiment listed under Homo sapiens [5]) was “Active” throughout. The inhibition entry in [3] is “inactive”.

Turning to `NS(=O)(=O)OC[C@H]1O[C@@H](n2cnc3c(N[C@@H]4C[C@H]5CCC4C5)ncnc32)[C@H](O)[C@@H]1O`, the inhibition entry (in [1]; in the experiment filed under Homo sapiens [4]; in the experiment filed under Homo sapiens [5]) was “Active” each time. The inhibition result in experiment [3] was “inactive”.

For `NS(=O)(=O)OC[C@H]1O[C@@H](n2cnc3c(NCC4COCCOCCOCCOCCO4)ncnc32)[C@H](O)[C@@H]1O` (stereo partly drawn), the inhibition result (in experiment [1]; in the experiment listed under Homo sapiens [4]; in the experiment listed under Homo sapiens [5]) was “Active” throughout. For the same compound, the EC50 with K562 was over 1000 nM. Moreover, in [3], the inhibition result was “inactive”.

On to `NS(=O)(=O)OC[C@@H]1C[C@@H](n2ccc3c(N[C@H]4CCc5ccccc54)ncnc32)C[C@@H]1O` [PEVONEDISTAT], for which the inhibition entry (in experiment [1]; in the experiment filed under Homo sapiens [4]; in the experiment listed under Homo sapiens [5]) was “Active” in each case. The EC50 in the experiment on K562 turned out to be 108 nM. Further, the inhibition entry in experiment [3] was “inactive”.

Regarding `CCN(CC)c1ncnc2c1ncn2[C@@H]1O[C@H](COS(N)(=O)=O)[C@@H](O)[C@H]1O`, the inhibition result (in [1]; in the experiment listed under Homo sapiens [4]; in the experiment listed under Homo sapiens [5]) was “Active” in each case. Besides, the inhibition result (in the experiment listed under Homo sapiens [2]; in experiment [3]) was “inactive” each time.

Turning to `COCCNc1ncnc2c1ncn2[C@@H]1O[C@H](COS(N)(=O)=O)[C@@H](O)[C@H]1O`, the EC50 in the experiment with K562 was over 1000 nM.

Turning to `CC(C)CC(C)Nc1ncnc2c1ncn2[C@@H]1O[C@H](COS(N)(=O)=O)[C@@H](O)[C@H]1O` (stereo partly drawn), the inhibition result (in experiment [1]; in the experiment filed under Homo sapiens [4]; in the experiment filed under Homo sapiens [5]) was “Active” each time. The inhibition entry in experiment [3] is “inactive”.

Consider `CCCCNc1ncnc2c1ncn2[C@@H]1O[C@H](COS(N)(=O)=O)[C@@H](O)[C@H]1O`, for which, in the experiment filed under Homo sapiens [8], the inhibition result was “Active”. Further, in the experiment listed under Homo sapiens [6], the inhibition is under 58%.

On to `NS(=O)(=O)OC[C@H]1O[C@@H](n2cnc3c(NCc4ccoc4)ncnc32)[C@H](O)[C@@H]1O`, for which the inhibition result in the experiment listed under Homo sapiens [8] is “Active”. Moreover, the inhibition in the experiment filed under Homo sapiens [7] came out at 100%.

As to `NS(=O)(=O)OC[C@H]1O[C@@H](n2cnc3c(NCCc4cccs4)ncnc32)[C@H](O)[C@@H]1O`, the inhibition entry (in [1]; in the experiment filed under Homo sapiens [4]; in the experiment listed under Homo sapiens [5]) was “Active” throughout. Also, in the experiment with K562, the half-maximal effective concentration (EC50) is 559 nM. Further, the inhibition result in [3] was “inactive”.

These data come from ChEMBL document CHEMBL2016531, “Identification of NAE Inhibitors Exhibiting Potent Activity in Leukemia Cells: Exploring the Structural Determinants of NAE Specificity” (ACS Med Chem Lett, 2011).
